Screens deposited in PubChem BioAssay by several laboratories.
Sampled rows, rich in hits. Any-hit rate of the full collection: about 2.9%.
PfM18AAP inh: PfM18AAP enzyme inhibition. recombinant PfM18AAP, H-Glu-NHMec fluorogenic cleavage. inhibition, % at 7.35 µM. 1.2% of 290,000 active. AID 1822;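 active = inhibition above the campaign mean inhibition over all tested compounds plus 3 SD, cut at about 28% in these data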;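 note: 0% = plate median of test compound wells and 100% = 2 mM ZnCl2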
UBC13 inh: inhibitors of human UBC13 polyubiquitin chain formation | P61088 | TR-FRET | inhibition, % at 20 µM | 0.47% of 330,000 active; in the data active = inhibition above about 45%, passing the limit was not always enough; inconclusive = no clear call, values can overlap the other calls
Target sequence (P61088 whole entry, looked up): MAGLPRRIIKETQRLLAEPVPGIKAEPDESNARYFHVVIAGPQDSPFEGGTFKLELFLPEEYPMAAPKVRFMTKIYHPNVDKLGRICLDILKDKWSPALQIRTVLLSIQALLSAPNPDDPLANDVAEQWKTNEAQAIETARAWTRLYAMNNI
Apaf1 inhib: blocks human Apaf-1 apoptosome activity | AID 489030 | 0.71% of 330,000 active | inhibition, % at 20 µM | O14727 | reconstituted apoptosome caspase-3 activity, DEVD-Rh110 fluorescence; active = inhibition of at least 40% at 20 µM;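 note: plate controls were DMSO wells for no effect and DEVD-CHO caspase inhibitor wells for full effect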
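System: reconstituted apoptosome with Apaf-1, cytochrome c, caspase-9, procaspase-3, dATP; Signal: Rh110 fluorescence intensity; Schedule: 30 min compound preincubation, 50 min activation, room temperature; Reagent: cytochrome c trigger plus (Z-DEVD)2-Rh110 caspase-3 substrate.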
EBNA-1 inh: blocks EBNA-1 binding to DNA | inhibition, % at 14.8 µM | EBNA-1 DNA binding, fluorescence polarization | 0.34% of 300,000 active; in the data active = inhibition above about 28%
ZTA DNA inh: blocks Epstein-Barr virus ZTA, an EBNA-1 counter-screen | inhibition, % at 11 µM | ZTA-DNA binding, fluorescence polarization | 0.15% of 320,000 active | P03206; in the data active = inhibition above about 33%
Target sequence (P03206 whole entry, looked up): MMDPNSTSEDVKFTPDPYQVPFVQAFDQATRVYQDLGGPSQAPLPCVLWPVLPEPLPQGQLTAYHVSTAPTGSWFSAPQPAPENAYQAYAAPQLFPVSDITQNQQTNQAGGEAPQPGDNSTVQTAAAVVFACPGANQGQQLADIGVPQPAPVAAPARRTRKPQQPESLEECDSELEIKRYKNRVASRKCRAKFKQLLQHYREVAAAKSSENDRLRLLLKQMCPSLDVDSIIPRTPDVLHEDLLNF
PfGluPho inh: PfG6PD (Plasmodium falciparum) enzyme inhibition. PfGluPho enzyme, NADPH resazurin-diaphorase fluorescence. inhibition, % at 20 µM. 0.78% of 350,000 active;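 active = inhibition reaching at least a set limit at 20 µM in the primary screen, cut at about 59% in these data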;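 note: 0% = DMSO wells with substrate and 100% = DMSO wells lacking glucose-6-phosphate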
Apaf-1 inh conf: Apaf-1 inhibition, single-dose confirmed | shares compounds with Apaf1 inhib | inhibition, % at 20 µM | AID 504614 | reconstituted apoptosome, caspase-3 DEVD-Rh110 fluorescence | 25% of 1,800 active;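 active = mean inhibition of at least 40% at 20 µM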;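 note: plate controls were DMSO wells for no effect and DEVD-CHO caspase inhibitor control wells for full effect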
Rh110 quench: counter-screen for Apaf-1 inhibitors: fluorescence interference; shares compounds with Apaf1 inhib; Rh110 fluorescence interference, quenched caspase reaction; activation (fluorescence interference), % at 20 µM; 1,800 tested, under 10 active;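 active = signal rise of 40% or more at 20 µM, treated as a fluorescence artifact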
Fluor interf inh: Apaf-1 inhibitor counter-screen fluorescence artifact | 460 tested, under 10 active | fluorescence interference counterscreen, Apaf-1 assay format | shares compounds with Apaf1 inhib | AID 588538 | IC50, µM; call rule not given here
PfG6PD confirm: confirmation of Plasmodium falciparum G6PD inhibitors. shares compounds with PfGluPho inh. recombinant PfGluPho, NADPH-diaphorase-resazurin fluorescence. inhibition, % at 20 µM. 34% of 2,400 active. AID 504753;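 active = inhibition of at least 50% at 20 µM in any single replicate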;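 note: 0% = DMSO with substrate and 100% = DMSO lacking glucose-6-phosphate substrate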
Diaphorase 10uM: diaphorase inhibition or oxidation at 10 uM NADPH | shares compounds with PfGluPho inh | diaphorase-coupled resazurin reduction, fluorescence, NADPH 10 uM | inhibition, % at 20 µM | 39% of 820 active;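 active = average inhibition reaching 50% or more with the compound at 20 µM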;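 note: resorufin red fluorescence formed as diaphorase reduces resazurin using NADPH; 0% = DMSO with enzyme and 100% = DMSO without enzyme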
Diaph ctr 30uM: counter-screen for P. falciparum G6PD inhibitors: diaphorase inhibitors, oxidizers; shares compounds with PfGluPho inh; Diaphorase/resazurin coupled assay, resorufin fluorescence, 30 uM NADPH; inhibition, % at 20 µM; 29% of 820 active; AID 504863;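 active = inhibition averaging 50% or more, tested at 20 µM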;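 note: 0% = DMSO with enzyme and 100% = DMSO wells lacking diaphorase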
The depositor's hits bear a star; ? = inconclusive; nt = not tested or not shown; + = active, no number.

SMILES	PfM18AAP inh	UBC13 inh	Apaf1 inhib	EBNA-1 inh	ZTA DNA inh	PfGluPho inh	Apaf-1 inh conf	Rh110 quench	PfG6PD confirm	others
CN(C)c1cccc2c1c(NC(=O)c1ccc(F)cc1)nn2C	3	-7	92*	-2	-7	74*	16	1	57*	Diaphorase 10uM=24;Diaph ctr 30uM=26
COc1ccc(CCN(C)C(=O)c2c(C)nn(-c3ccccc3)c2C)cc1OC	-4	8	10	3	11	-4	nt	nt	nt
COc1ccc(CCn2c(N)c(C(=O)NCc3ccco3)c3nc4ccccc4nc32)cc1OC	26	-55	63*	6	-11	51	16	3	nt
COc1ccccc1CCn1c(N)c(C#N)c2nc3ccccc3nc21	-6	-15	40*	0	-7	19	18	9	nt
COc1cc(CN2CCC(n3nccc3NC(=O)c3ccc4c(c3)OCO4)CC2)ccc1O	-15	-2	-3	2	17	10	nt	nt	nt
Cc1ccc(NC(=O)c2cc(-n3cnnc3)ccc2Cl)cc1	-1	1	2	2	10	-10	nt	nt	nt
Cc1ccc(-c2nnc3ccc(SCC(=O)N4CCc5ccccc54)nn23)cc1	1	40	14	-10	-7	-9	nt	nt	nt
CSc1cccc(NC(N)=S)c1	1	0	-6	-13	0	-13	nt	nt	nt
COc1cc(O)c(C=NN2C(=O)CSC2=S)c(OC)c1	nt	nt	nt	nt	nt	29	nt	nt	nt
Cc1cc(O)c(C(C)C)cc1N=Cc1cc([N+](=O)[O-])ccc1O	2	-29	44*	-5	-22	82*	7	1	23
Cn1c(NC(=O)c2ccc(Cl)s2)cc(=O)n(C)c1=O	7	3	66*	4	7	-15	10	-3	nt
CCOC(=O)Nc1ccc(NCc2ccc(F)cc2)nc1N	nt	-29	96*	-1	9	98*	53*	4	79*	Fluor interf inh=>100;Diaphorase 10uM=11;Diaph ctr 30uM=12
Cc1cccc(C)c1NC(=O)CSc1nnc(-c2ccco2)c(-c2ccco2)n1	17	-14	42*	-2	2	63*	27	2	18
CCOC(=O)c1c2ccc(OCC(=O)NN)cc2n2ccccc12	8	2	42*	-1	13	47	53*	0	59*	Fluor interf inh=>100;Diaphorase 10uM=61*;Diaph ctr 30uM=38
COc1ccc(N2CCN(C(=O)CSc3nnc(NC(=O)C4CCC4)s3)CC2)cc1	-1	-7	-4	-10	-7	-6	nt	nt	nt
COc1ccc2nc(C)cc(SCC(=O)N/N=C/c3c(OC)ccc4ccccc34)c2c1	-9	nt	nt	-8	9	-5	nt	nt	nt
O=[N+]([O-])c1cccc(-c2cn3nc(-c4ccccc4)c(-c4ccccc4)nc3n2)c1	6	27	-4	-2	-7	5	nt	nt	nt
CCOC(=O)c1c(C)[nH]c(C(=O)NCCc2ccc(OC)c(OC)c2)c1C	11	4	6	-10	-1	3	nt	nt	nt
CCc1ccc(CNc2ccc(O)cc2)cc1	26	-28	96*	4	27	85*	41*	-1	43	Fluor interf inh=>100
CC1(OC(=O)C2CCCC2)C(=O)C=C2C=C(c3ccsc3)N(CCCCO)C=C2C1=O (stereo unspecified)	nt	-80	54*	0	-6	66*	36	0	36
CC(=O)OCCCNc1cc(Sc2nc3ccccc3s2)c2nonc2c1[N+](=O)[O-]	-10	-45	96*	0	-22	99*	29	1	63*	Diaphorase 10uM=-18;Diaph ctr 30uM=-11
CC(=O)Nc1ccc2c(c1)N(C(=O)CN(C)C)c1ccccc1CC2	13	-11	43*	-3	-12	9	22	6	nt
S=C(Nc1ccc(Cl)cc1)Nc1cccc2cnccc12	14	-68	83*	-9	0	75*	17	-1	-8
O=C1c2ccccc2-c2onc3c(N4CCN(CCO)CC4)cc(N4CCN(C(=O)c5ccco5)CC4)c1c23	22	-175	52*	9	28	75*	35	5	35
CCOC(=O)c1c(C)oc2c1C(=O)c1ccccc1C2=O	3	-78	69*	-2	-7	-93	68*	2	nt	Fluor interf inh=>100
SMILES	PfM18AAP inh	UBC13 inh	Apaf1 inhib	EBNA-1 inh	ZTA DNA inh	PfGluPho inh	Apaf-1 inh conf	Rh110 quench	PfG6PD confirm	others
C/C(=N\Nc1nc(N2CCCCC2)nc(N2CCOCC2)n1)c1ccccc1O	11	4	15	15	16	20	nt	nt	nt
COc1ccccc1/C=C/C(=O)N1CCC(c2ccccc2)C1 (stereo unspecified)	-1	6	11	3	5	2	nt	nt	nt
COc1ccc(Nc2ccc3c(c2)=NC2(CCCCC2)[N+]=3[O-])cc1	12	-271	80*	-1	-5	78*	70*	12	14	Fluor interf inh=>100
Cc1c(C(=O)c2ccc(F)cc2F)c2ccccn2c1CCC#N	30*	-61	63*	-9	-20	94*	24	10	17
COc1ccc(-n2c(N)c(C(=O)NCc3ccco3)c3nc4ccccc4nc32)c(OC)c1	18	-35	65*	-5	4	19	16	0	nt
Cn1c(=O)c2c(ncn2CCOc2ccc(F)cc2)n(C)c1=O	10	-3	9	7	5	-4	nt	nt	nt
C=CCOc1c(Cl)cc(CNc2ccc(N(C)C)cc2)cc1OC	7	-10	64*	+	+	79*	19	3	51*	Diaphorase 10uM=0;Diaph ctr 30uM=-3
C=CCn1c2ccccc2c2nnc(SCC(=O)NC(C(=O)OC)C(C)C)nc21 (stereo unspecified)	3	1	-7	-2	-3	20	nt	nt	nt
Nc1c(C(=O)Nc2ccccc2)sc2nc(N3CCOCC3)c3c(c12)CCCC3	nt	nt	nt	nt	nt	50	nt	nt	nt
CCn1c(SCC(=O)c2c(N)n(C3CC3)c(=O)[nH]c2=O)nnc1-c1ccccc1OC	nt	-1	5	nt	-5	28	nt	nt	nt
